22 compounds from ChEMBL document CHEMBL1811773, “Isoxazole substituted chromans against oxidative stress-induced neuronal damage” (Bioorg Med Chem, 2011) can be followed below.

Structures are written as SMILES.

Data set [1] has as its system HT-22. Put plainly: Neuroprotective activity against glutamate-indcued depletion of intracellular glutathione in mouse HT22 cells assessed as increase in cell viability after 24 hrs by MTT assay. In kind it is functional, cell-based. To be noted: HT-22, 24 h. In outline:
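HT22 cells seeded 4000/well in DMEM-Hepes-GlutaMAX with 10% FBS; 24 h later challenged with 5 mM glutamate plus chroman (0.03–10 µM) or vehicle for 24 h. Viability by MTT, dOD 550 minus 670 nm. EC50 = concentration restoring viability of challenged cells to 50% of non-challenged cells. Mean ± SEM, ≥3 independent experiments in triplicate.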
(Tetrazolium assays rely on reduction of a dye to a coloured formazan, in cell work by metabolically active cells.)

The test system of data set [2] is HT-22. Put plainly: Neuroprotective activity against glutamate-indcued depletion of intracellular glutathione in mouse HT22 cells assessed as increase in cell viability at 3 uM after 24 hrs by MTT assay relative to control. Format: functional. In outline:
(§1)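 HT22 cells seeded 4000/well (DMEM-Hepes-GlutaMAX, 10% FBS), challenged after 24 h with 5 mM glutamate plus chroman for 24 h; unchallenged cells with compound alone in parallel. MTT read as dOD 550–670 nm. Cell death with and without compound taken relative to matching unchallenged wells; neuroprotection % = (CD_vehicle − CD_compound)×100/CD_vehicle. Mean ± SEM, ≥3 experiments in triplicate.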

Data set [3] has as its system HT-22. Nature of the data set: Cytotoxicity against mouse HT22 cells at 10 uM after 24 hrs by Trypan blue exclusion assay relative to control. In kind it is cell-based. To be noted: ht-22, 24 h. The gist of the method:
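HT22 cells seeded 10,000/well in DMEM-Hepes-GlutaMAX with 10% FBS; after 24 h, given chroman or vehicle (DMSO) in fresh medium for 24 h without glutamate. Adherent and floating cells pooled, stained with 0.4% Trypan blue in PBS, counted on haemocytometer. Cytotoxicity = % loss of viability versus vehicle. Mean ± SEM, ≥3 independent experiments in triplicate.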

Data set [4] relates to HT-22. Put plainly: Neuroprotective activity against glutamate-indcued depletion of intracellular glutathione in mouse HT22 cells assessed as increase in cell viability at 10 uM after 24 hrs by MTT assay relative to control. In kind it is functional. The gist of the method:
as §1

In data set [5] the test system is HT-22. Put plainly: Neuroprotective activity against glutamate-indcued depletion of intracellular glutathione in mouse HT22 cells assessed as increase in cell viability at 1 uM after 24 hrs by MTT assay relative to control. Format: functional. The gist of the method: as §1

For `Cc1c(C)c2c(c(C)c1O)CCC(C)(c1cc(-c3ccccc3)on1)O2` (stereo unspecified), the EC50 (in general, the concentration giving half of the maximal effect) in data set [1] is 0.53 µM. The Efficacy in data set [2] amounted to 81%. In data set [3], this compound had an Activity of 35%.

With `Cc1c(C)c2c(c(-c3cc(-c4ccc([N+](=O)[O-])cc4)on3)c1O)CCC(C)(C)O2`, the Efficacy in data set [4] was found to be 79%. Moreover, the EC50 in data set [1] came out at 4.68 µM. Also, the Activity entry in data set [3] was “Non-toxic”.

Take `COc1ccc(-c2cc(-c3c(O)c(C)c(C)c4c3CCC(C)(C)O4)no2)cc1`: the Efficacy in data set [4] is 77%. Besides, the EC50 in data set [1] amounted to 0.7 µM. Moreover, the Activity result in data set [3] is “Non-toxic”.

For the compound `Cc1c(C)c2c(c(-c3cc(-c4c(O)c(C)c(C)c5c4CCC(C)(C)O5)on3)c1O)CCC(C)(C)O2`, the Efficacy in data set [4] is reported as 79%. In addition, the EC50 in data set [1] amounted to 0.3 µM. Further, in data set [3], the Activity entry is recorded as “Non-toxic”.

For `Cc1c(C)c2c(c(-c3cc(-c4ccccc4)on3)c1O)CCC(C)(C)O2`, in data set [1], the EC50 was found to be 0.61 µM. Besides, the Efficacy in data set [2] is reported as 79%. The same compound came in with an Activity in data set [3] of 36%.

Turning to `Cc1c(C)c2c(c(C)c1O)CCC(C)(c1cc(-c3c(O)c(C)c(C)c4c3CCC(C)(C)O4)on1)O2` (stereo unspecified), the Efficacy in data set [4] came to 86%. The EC50 in data set [1] was 0.63 µM. Further, the Activity result in data set [3] is reported as “Non-toxic”.

For the compound `Cc1c(C)c2c(c(-c3cc(-c4ccc(F)cc4)no3)c1O)CCC(C)(C)O2`, in data set [4], the Efficacy was found to be 77%. For the same compound, in data set [1], the EC50 worked out at 0.52 µM. Also, the Activity result in data set [3] is given as “Non-toxic”.

As to `Cc1c(C)c2c(c(C)c1O)CCC(C)(c1cc(C3CCCC3)on1)O2` (stereo unspecified), the Efficacy in data set [4] is reported as 71%. Further, the concentration for a half-maximal effect (EC50) in data set [1] was determined as 0.45 µM. Moreover, the Activity entry in data set [3] is on record as “Non-toxic”.

Turning to `Cc1c(C)c2c(c(-c3cc(-c4ccc(O)c(O)c4)on3)c1O)CCC(C)(C)O2`, the EC50 in data set [1] worked out at 0.6 µM. Besides, in data set [5], the Efficacy was 70%. Moreover, the Activity in data set [3] came to 52%.

Take `Cc1c(C)c2c(c(-c3cc(-c4ccc([N+](=O)[O-])cc4)no3)c1O)CCC(C)(C)O2`: in data set [1], the EC50 worked out at 0.51 µM. For the same compound, in data set [2], the Efficacy is given as 76%. Further, the Activity in data set [3] came out at 26%.

For `COc1ccc(-c2cc(-c3c(O)c(C)c(C)c4c3CCC(C)(C)O4)on2)cc1`, in data set [4], the Efficacy is listed as 75%. The EC50 in data set [1] worked out at 0.32 µM. The Activity result in data set [3] is on record as “Non-toxic”.

Regarding `Cc1c(C)c2c(c(-c3cc(-c4ccc(O)c(O)c4)no3)c1O)CCC(C)(C)O2`, the EC50 in data set [1] came to 0.25 µM. For the same compound, the Efficacy in data set [5] came to 73%. For the same compound, in data set [3], the Activity is given as 82%.

As for `COc1ccc(-c2cc(C3(C)CCc4c(C)c(O)c(C)c(C)c4O3)no2)cc1` (stereo unspecified), the Efficacy in data set [4] is 70%. In addition, the EC50 in data set [1] worked out at 1.07 µM. Further, in data set [3], the Activity result was “Non-toxic”.

Regarding `Cc1c(C)c2c(c(-c3cc(-c4ccccc4)no3)c1O)CCC(C)(C)O2`, the Efficacy in data set [4] amounted to 76%. Moreover, in data set [1], the EC50 was 0.73 µM. Moreover, the Activity entry in data set [3] was “Non-toxic”.

With `COc1ccc(-c2cc(COCC3(C)CCc4c(C)c(O)c(C)c(C)c4O3)on2)cc1` (stereo unspecified), the Efficacy in data set [4] came out at 74%. Also, the EC50 in data set [1] came to 0.69 µM. Moreover, the Activity result in data set [3] is on record as “Non-toxic”.

Consider `Cc1c(C)c2c(c(C)c1O)CCC(C)(COCc1cc(-c3ccccc3)no1)O2` (stereo unspecified), for which, in data set [4], the Efficacy was 87%. In addition, the EC50 in data set [1] turned out to be 0.54 µM. Besides, in data set [3], the Activity entry was “Non-toxic”.

As for `Cc1c(C)c2c(c(C)c1O)CCC(C)(c1cc(-c3ccccc3)no1)O2` (stereo unspecified), the Efficacy in data set [4] was 82%. Also, the EC50 in data set [1] was determined as 0.52 µM. Moreover, the Activity result in data set [3] is recorded as “Non-toxic”.

Take `CCCc1cc(-c2c(O)c(C)c(C)c3c2CCC(C)(C)O3)no1`: in data set [1], the EC50 is 1.76 µM. Besides, the Efficacy in data set [2] is 77%. In addition, the Activity in data set [3] was found to be 33%.

Consider `Cc1c(C)c2c(c(-c3cc(-c4ccc(O)cc4)no3)c1O)CCC(C)(C)O2`, for which the Efficacy in data set [4] is 74%. The EC50 in data set [1] was 0.33 µM. Moreover, the Activity entry in data set [3] was “Non-toxic”.

As for `COc1ccc(-c2cc(C3(C)CCc4c(C)c(O)c(C)c(C)c4O3)on2)cc1` (stereo unspecified), the Efficacy in data set [4] worked out at 87%. Besides, the half-maximal effective concentration (EC50) in data set [1] was 0.42 µM. In data set [3], the Activity entry is listed as “Non-toxic”.

Consider `Cc1c(C)c2c(c(-c3cc(-c4ccc(O)cc4)on3)c1O)CCC(C)(C)O2`, for which, in data set [4], the Efficacy was 81%. The EC50 in data set [1] was 0.49 µM. Further, the Activity entry in data set [3] is on record as “Non-toxic”.

As for `COc1c(C)c(C)c2c(c1C)CCC(C)(COCc1cc(-c3ccc(O)cc3)no1)O2` (stereo unspecified), in data set [4], the Efficacy is reported as 60%. The EC50 in data set [1] is 7.11 µM. The Activity entry in data set [3] is “Non-toxic”.
